# Lipid droplet: hepatic lipid droplet formation modulation | AML12 mouse hepatocytes, oleate lipid droplets, BODIPY imaging | inhibition, % at 6.5 µM | hit rate 0.4% among 240,000 | AID 1656;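 active = lipid droplet intensity inhibited by at least 50%, with more than 500 cells counted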
#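 Assay system: AML12 hepatocytes (mouse) / Also added: 100 µM oleic acid challenge / Times: overnight treatment with compound plus oleate / Detection: high-content imaging of BODIPY-stained droplets and DAPI nuclei / Evaluation: % inhibition of lipid droplet signal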
# MPTP block: inhibitors of mitochondrial permeability transition pore | AID 602449 | inhibition, % at 10 µM | hit rate 1.4% among 360,000 | isolated mouse mitochondria, Ca2+ swelling absorbance, 30 min;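 active = inhibition of 50% or more, scaled per plate between neutral and stimulator controls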;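 also: 0% = DMSO wells given calcium and 100% = 1 mM EGTA wells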
# Lmaj promast: inhibitors of Leishmania major promastigote growth; inhibition, % at 10 µM; hit rate 9% among 200,000; Leishmania major promastigotes, resazurin fluorescence viability; AID 1063; in the data active = inhibition above about 50%;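 also: promastigotes grown with compound for 44 hours at 28 °C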
# T cruzi repl: T. cruzi replication inhibition. T. cruzi beta-gal in NIH3T3, luminescence, 90 h. AID 1885. hit rate 1.4% among 300,000. inhibition, % (concentration not given with the values);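 active = mean inhibition across valid replicates above about 55%, limit read from the data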;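 also: signal also drops with host cell toxicity which is not excluded here; 0% = plate median of DMSO wells and 100% = zero luminescence signal; higher percent means less beta-gal luminescence so fewer parasites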
#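 Assay system: NIH/3T3 host cells with β-galactosidase reporter T. cruzi; input: 5,000 host fibroblasts per well; compound: single 50 nL compound addition per well in DMSO; timing: ≥90 h infection period, 3 h prior cell attachment; measured by: GalScreen β-gal luminescence, detergent lysis, 60 min; evaluation: percent inhibition of parasite-derived β-gal signal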
# Redox H2O2 prof: compounds producing H2O2 with reducing agent – biochemical, NIH compound library profiling, artefact control for MLSCN library redox annotation, primary screen; DTT-dependent redox cycling H2O2, phenol red/HRP absorbance; 100% = 100 µM peroxide control, 0% = buffer; hit rate 0.03% among 200,000; activation, % at 10 µM;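 active = activation of at least 50% relative to the plate's high and low controls in the primary single-dose screen; inactive = activation below 50%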;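 also: compound incubated with DTT at 0.8 mM final as the reducing agent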
# Active calls of the source: *; / = no result given; ! = a repeat was not active. Shown is part of a subset that was picked to be rich in hits.
SMILES,Lipid droplet,MPTP block,Lmaj promast,T cruzi repl,Redox H2O2 prof
CCOC(=O)c1cc(-c2cccc(C(F)(F)F)c2)nc2nc(SC)[nH]c(=O)c12,12,-3,8,0,-1
COC(=O)c1ccc(NC(=O)C(=O)N2CCN(C(=S)NCCc3ccccc3)CC2)cc1,-10,-1,72*,1,0
CCc1nnc2n1N=C(c1ccc(Br)cc1)CS2,-3,0,/,-3,/
O=C(CSc1ccccc1F)OCC(=O)N1CCN(C(=O)c2ccco2)CC1,/,0,/,-12,/
Cc1ccc(S(=O)(=O)N2CCOC2CNC(=O)C(=O)NCCN2CCOCC2)cc1 (stereo unspecified),1,-1,/,-9,/
CCCCC(c1nnnn1C1CCCC1)N1CCN(C(=O)c2ccco2)CC1 (stereo unspecified),11,-2,58*,8,2
Cc1noc(/C=C/c2cccs2)c1S(=O)(=O)N1CCC(C(=O)NCCCN2CCC(C)CC2)CC1,8,-1,90*,10,10
CN(C)N1C(N)=C(C#N)C(c2cccc3ccccc23)C2=C1CC(c1ccccc1)CC2=O (stereo unspecified),-38,-4,96*,1,1
Cc1ccc2nc(C)c(Cl)c(=O)n2c1,1,0,-1,-8,1
Nc1nc(N)c2c(ccc3c2ccn3Cc2cccc([N+](=O)[O-])c2)n1,/,7,/,/,/
Cc1ccc(NC(=O)N2CCCCCC2)cc1C,27,-1,/,-3,/
CN(C)c1ccc(NS(=O)(=O)c2cc(Cl)ccc2Cl)cc1,0,1,64*,12,0
CC(C)c1ccccc1NC(=S)NC(C)c1ccccc1 (stereo unspecified),-35,3,97*,2,0
CN(Cc1ncc[nH]1)Cc1cn(-c2ccccc2)nc1-c1ccc2c(c1)OCO2,-20,1,/,10,/
CCOC(=O)C1=CC[C@H]2c3c(c4ccccc4n3C)C(=O)C1N2C(=O)OC(C)(C)C,/,-2,/,/,/
C/C(=N/NC(=O)c1ccco1)c1cccc(NC(=O)c2ccc(C)o2)c1,/,-2,66*,-2,10
CCn1cc(CN2CCCC(CNS(=O)(=O)c3ccc(OC)cc3)C2)cn1 (stereo unspecified),7,0,/,45,/
Cc1ccc(NC(=O)/C(=C\c2cccs2)NC(=O)c2ccccc2)cc1,6,11,83*,1,0
COC(=O)[C@H](CC(C)C)NC(=O)CC[C@H]1O[C@@H](n2ccc(=O)[nH]c2=O)[C@H](O)[C@@H]1O,/,0,/,/,/
Oc1ccc(/C=N/Nc2nccnc2Cl)c(O)c1,-9,0,100*,59*,0
C=CCOC(=O)C(C#N)c1nc2ccccc2nc1N1CCN(Cc2ccccc2)CC1 (stereo unspecified),-5,-2,51*,/,0
COc1cc(OCc2ccccc2)c2c(CCC(=O)O)cc(=O)oc2c1,/,0,/,/,/
CCN1C(=O)C(CC(=O)Nc2ccc(OC)cc2)N(CCCN2CCN(c3ccc(F)cc3)CC2)C1=S (stereo unspecified),6,41,73*,16,0
COc1cccc(/C=N/n2nnnc2N)c1O,2,0,/,-4,/
O=C(NCC(c1cccnc1)N1CCN(c2ccc(F)cc2)CC1)c1ccc(F)cc1 (stereo unspecified),0,0,88*,60*,2
SMILES,Lipid droplet,MPTP block,Lmaj promast,T cruzi repl,Redox H2O2 prof
CC1CCCN(CCOCCOc2ccc(Br)cc2Cl)C1 (stereo unspecified),2,3,97*,46,0
CCn1c(NCc2cc(Br)ccc2NS(=O)(=O)c2ccc(C)cc2)nc2ccccc21,/,3,100*,64*,-12
Cc1ccc(N(C)S(=O)(=O)c2cccc(C(=O)OCC(=O)N(C)Cc3ccccc3)c2)cc1,/,1,/,/,/
Clc1ccc(Cn2c(-c3cccnc3Cl)nc3ccccc32)c(Cl)c1,/,-1,99*,31,-3
O=C(Nc1nc(-c2ccccc2)c(-c2ccccc2)s1)c1ccc(S(=O)(=O)N2CCCCC2)cc1,-1,7,99*,3,0
COc1ccccc1N1CCN(CCCN=C2CC(=O)N(C)C(=O)N2C)CC1,/,0,/,/,/
CCc1nc(C)cn1S(=O)(=O)c1cc(Br)c(C)cc1OC,-3,-2,99*,-2,1
CCOC(=O)Nc1ccc2c(c1)N(C(=O)CCN1CCOCC1)c1ccccc1S2,0,0,-2,68*!,-1
CSc1nc(SCc2ccccc2)[nH]c(=O)n1,/,1,/,/,/
CCN(CC)CCN1C(=O)c2cccc3cc(N)cc(c23)C1=O,-58,0,/,16,/
Cc1cc(=O)oc2c(C(=O)/C=C/c3ccccc3)c(O)ccc12,12,-2,52*,-2,0
CCOC(=O)C1(Cc2ccccc2)CCCN(CCCn2cccn2)C1 (stereo unspecified),-10,-2,91*,0,0
O=C(c1ccc(S(=O)(=O)Cc2cc(F)ccc2F)c([N+](=O)[O-])c1)N1CCCCC1,11,2,78*,-13,0
CCCNC(=O)c1cc(C2CCCN(C(=O)c3ccccc3)C2)on1 (stereo unspecified),/,0,/,/,/
CC(C)CNS(=O)(=O)c1ccc(CCC(=O)NCCc2ccccc2)cc1,-4,-1,/,9,/
O=S(=O)(c1ccc(-c2nnc(SCc3nnc(-c4ccccc4)o3)o2)cc1)N1CCCC1,/,3,100*,12,0
Cc1cc(C)cc(OC(C)C(=O)Nc2ccccc2C(=O)NCc2cccnc2)c1 (stereo unspecified),-15,-2,/,3,/
Cc1cccn2c(=O)c3cc(C(=O)NC4CCCC4)c(=N)n(Cc4ccc(F)cc4)c3nc12,22,-2,/,36,/
CN(Cc1c(C(=O)N/N=C/c2c(F)cccc2Cl)nnn1-c1nonc1N)C1CCCCC1,/,2,/,/,/
COc1ccc(Cc2n[nH]c(=S)n2Cc2ccccc2)cc1Cl,8,12,97*,-3,-1
COC(=O)C1=CN(CC2CCCO2)C=C(C(=O)OC)C1c1ccsc1 (stereo unspecified),/,0,-5,4,-2
O=C(NCC1CCN(c2ccc(S(=O)(=O)N3CCOCC3)cc2)CC1)c1cccc(Cl)c1,-4,2,97*,-6,0
O=S(=O)(NCc1ccc2c(c1)OCO2)c1cccc2cccnc12,-3,-1,92*,-2,3
c1csc(C(c2nnnn2C2CCCCC2)N2CCCC3(CCCCC3)C2)c1 (stereo unspecified),-33,3,38,45,2
CC1CCCN(C(=O)COC(=O)C2CCN(S(=O)(=O)c3ccc4c(c3)OCCO4)CC2)C1 (stereo unspecified),/,0,/,-3,/
Cn1cccc1Cc1nnc(SCC(=O)Nc2cccc(Cl)c2)n1-c1ccc(F)cc1,-20,2,62*,-10,-2
COc1c(Cl)cccc1-c1cn2ccc(C)cc2n1,7,2,/,14,/
O=C1N/C(=C/c2ccc(N3CCCC3)cc2)C(=O)N1c1ccccc1,4,2,69*,-7,1
Clc1ccccc1OCCN1CCCCC1,-20,/,88*,-7,0
CC(=O)Nc1ccc(-c2csc(Nc3cc(C)ccn3)n2)cc1,7,0,60*,23,0
